Assay results: ChEMBL document CHEMBL1154060, “Synthesis and structure-activity relationship of Huprine derivatives as human acetylcholinesterase inhibitors” (Bioorg Med Chem, 2009)

Assays:
Acetylcholinesterase = Acetylcholinesterase (Homo sapiens, UniProt P22303); assay: Inhibition of human recombinant AChE […] by Ellman's assay
Cholinesterase [1] = target: T1, Cholinesterase (Homo sapiens, UniProt P06276); assay: Inhibition of human recombinant BuChE by Ellman's assay
Outline: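 Ellman assay at 25 °C with 125 pM recombinant human enzyme: AChE with acetylthiocholine iodide, BuChE with butyrylthiocholine, substrate at 0.53 mM. Buffer was 0.1 M phosphate pH 7.4 with 15 mM NaCl, NaN3, BSA and DTNB. Inhibitor was preincubated with enzyme for at least 30 min. Rate read at 414 nm for 20 min against an inhibitor-free 100% control. Generally at least triplicate; IC50 by nonlinear regression.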

Homo sapiens = species on record: Homo sapiens; assay: Selectivity ratio of IC50 for human recombinant BuChE to IC50 for human recombinant AChE
Cholinesterase [2] = target: T1, Cholinesterase; assay: Inhibition of human recombinant BuChE assessed as enzyme activity reversion at 100 uM by Ellman's assay
Cholinesterase [3] = target: T1, Cholinesterase; assay: Inhibition of human recombinant BuChE assessed as enzyme activity reversion at 10 uM by Ellman's assay

T1 sequence (P06276 whole entry): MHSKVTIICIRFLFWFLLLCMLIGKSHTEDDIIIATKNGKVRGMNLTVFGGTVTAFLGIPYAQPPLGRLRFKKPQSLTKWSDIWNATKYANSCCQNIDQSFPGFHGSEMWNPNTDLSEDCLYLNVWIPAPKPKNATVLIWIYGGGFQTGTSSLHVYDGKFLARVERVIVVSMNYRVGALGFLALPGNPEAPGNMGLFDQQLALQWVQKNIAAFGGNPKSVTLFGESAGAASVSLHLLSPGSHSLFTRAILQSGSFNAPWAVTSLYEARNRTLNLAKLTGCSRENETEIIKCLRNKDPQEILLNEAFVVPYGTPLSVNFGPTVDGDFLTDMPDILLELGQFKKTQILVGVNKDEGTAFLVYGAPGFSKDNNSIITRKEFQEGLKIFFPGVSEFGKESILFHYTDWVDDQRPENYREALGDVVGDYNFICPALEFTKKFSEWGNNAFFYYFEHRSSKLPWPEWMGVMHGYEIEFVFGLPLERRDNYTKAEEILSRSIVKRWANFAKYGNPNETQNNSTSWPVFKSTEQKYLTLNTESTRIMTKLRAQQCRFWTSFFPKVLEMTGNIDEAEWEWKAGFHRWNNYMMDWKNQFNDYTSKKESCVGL
Acetylcholinesterase, sequence (P22303 whole entry): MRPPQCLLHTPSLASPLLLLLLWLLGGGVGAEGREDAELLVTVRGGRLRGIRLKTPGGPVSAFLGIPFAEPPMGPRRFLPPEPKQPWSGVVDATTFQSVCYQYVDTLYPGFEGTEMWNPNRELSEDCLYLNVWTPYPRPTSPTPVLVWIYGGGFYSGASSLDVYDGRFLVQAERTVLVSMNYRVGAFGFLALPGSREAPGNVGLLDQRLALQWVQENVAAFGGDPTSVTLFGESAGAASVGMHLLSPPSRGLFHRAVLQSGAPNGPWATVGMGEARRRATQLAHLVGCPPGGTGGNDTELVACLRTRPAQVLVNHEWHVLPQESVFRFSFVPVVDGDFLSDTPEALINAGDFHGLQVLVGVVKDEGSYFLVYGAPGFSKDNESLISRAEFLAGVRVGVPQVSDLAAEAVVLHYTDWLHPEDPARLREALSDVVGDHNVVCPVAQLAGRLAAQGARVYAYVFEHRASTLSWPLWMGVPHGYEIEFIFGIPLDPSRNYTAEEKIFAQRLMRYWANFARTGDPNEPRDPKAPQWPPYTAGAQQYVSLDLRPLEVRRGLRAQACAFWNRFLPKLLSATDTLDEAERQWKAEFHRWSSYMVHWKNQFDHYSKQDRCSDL

| Structure (SMILES) | IC50 (Acetylcholinesterase) [µM] | further results |
| --- | --- | --- |
| CCC1=CC2Cc3nc4cc(Cl)ccc4c(NCCO)c3C(C1)C2 (racemic) | 0.00675 | IC50 (Cholinesterase [1]): 3.64 µM; Ratio IC50 (Homo sapiens): 540 |
| CCC1=CC2Cc3nc4cc(Cl)ccc4c(NCCN=[N+]=[N-])c3C(C1)C2 (racemic) | 0.0137 | IC50 (Cholinesterase [1]): 0.824 µM; Ratio IC50 (Homo sapiens): 60 |
| CC1=CC2Cc3nc4cc(Cl)ccc4c(NCCCl)c3C(C1)C2 (racemic) | 0.0433 | – |
| CC1=CC2Cc3nc4cc(Cl)ccc4c(NCCN=[N+]=[N-])c3C(C1)C2 (racemic) | 0.00869 | IC50 (Cholinesterase [1]): 2.35 µM; Ratio IC50 (Homo sapiens): 270 |
| CC1=CC2Cc3nc4ncccc4c(N)c3C(C1)C2 (racemic) | 0.81 | IC50 (Cholinesterase [1]): 0.342 µM; Ratio IC50 (Homo sapiens): 0.4 |
| CC1=CC2Cc3nc4oc(C5CC5)nc4c(N)c3C(C1)C2 (racemic) | 50 | – |
| CCC1=CC2Cc3nc4ncccc4c(N)c3C(C1)C2 (racemic) | 0.855 | – |
| CCC1=CC2Cc3nc4cc(Cl)ccc4c(Cl)c3C(C1)C2 (racemic) | 19.2 | – |
| CC1=CC2Cc3nc4cc(Cl)ccc4c(NC(=O)CCl)c3C(C1)C2 (racemic) | 2.51 | – |
| COc1cc2nc3c(c(N)c2cc1OC)C1CC(C)=CC(C3)C1 (racemic) | 11.7 | – |
| CC1=CC2Cc3nc4oc(C5CCC5)nc4c(N)c3C(C1)C2 (racemic) | 27.1 | – |
| CC1=CC2Cc3nc4cc(Cl)ccc4c(NCCO)c3C(C1)C2 (racemic) | 0.00966 | – |
| C#CCCCCCCN1CCc2cc(OC)c(OC)cc2C1c1ccc([N+](=O)[O-])cc1 (centres undefined) | 2.92 | inhibition (Cholinesterase [2]): < 1% |
| COc1cc2c(cc1OC)C(c1cccc([N+](=O)[O-])c1)N(CCCCCCc1cn(CCNc3c4c(nc5cc(Cl)ccc35)CC3C=C(C)CC4C3)nn1)CC2 (racemic) | 0.00395 | Ratio IC50 (Homo sapiens): > 10000; inhibition (Cholinesterase [3]): 6% |
| CC1=CC2Cc3nc4cc(Cl)ccc4c(O)c3C(C1)C2 (racemic) | 14.7 | – |
| CCC1=CC2Cc3nc4cnccc4c(N)c3C(C1)C2 (racemic) | 0.664 | – |
| CCCSc1nc2nc3c(c(N)c2s1)C1CC(C)=CC(C3)C1 (racemic) | 7.69 | – |
| CC1=CC2Cc3nc4oc(C)c(C)c4c(N)c3C(C1)C2 (racemic) | 4.78 | – |
| CC1=CC2Cc3nc4cc(Cl)ccc4c(Cl)c3C(C1)C2 (racemic) | 22.4 | – |
| CCC1=CC2Cc3nc4oc(C5CC5)nc4c(N)c3C(C1)C2 (racemic) | 50 | – |
| CC1=CC2Cc3nc4[nH]ncc4c(N)c3C(C1)C2 (racemic) | 50 | – |
| CCC1=CC2Cc3nc4oc(C)c(C)c4c(N)c3C(C1)C2 (racemic) | 6.45 | – |
| C#CCCCCCCN1CCc2cc(OC)c(OC)cc2C1c1cccc([N+](=O)[O-])c1 (centres undefined) | 8.08 | inhibition (Cholinesterase [2]): < 1% |
| CCC1=CC2Cc3nc4cc(Cl)ccc4c(N)c3[C@@H](C1)C2 [HUPRINE X] | 0.0011 | – |
| CCC1=CC2Cc3nc4cc(OC)c(OC)cc4c(N)c3C(C1)C2 (racemic) | 5.1 | – |
| CSc1n[nH]c2nc3c(c(N)c12)C1CC(C)=CC(C3)C1 (racemic) | 50 | – |
| CCCSc1nc2nc3c(c(N)c2s1)C1CC(CC)=CC(C3)C1 (racemic) | 7.27 | – |
